In ChEMBL document CHEMBL3822416, “Design, Synthesis, and Structure-Activity Relationship Study of Novel Indole-2-carboxamide Derivatives as Anti-inflammatory Agents for the Treatment of Sepsis” (J Med Chem, 2016) one finds inhibition and IC50 data, which are given here for 37 molecules.

Test [1] concerns RAW264.7. In words: Inhibition of LPS-induced TNF-alpha production in mouse RAW264.7 cells at 10 uM preincubated for 30 mins prior to LPS challenge measured after 24 hrs by ELISA. In kind it is functional. The method, boiled down:
(§1)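 RAW 264.7 cells (ATCC) were grown in DMEM with 10% FBS and penicillin/streptomycin at 37 °C, 5% CO2. Cells were seeded at 400,000/well and incubated for 24 h, pretreated with compound for 30 min, then given 0.5 µg/mL LPS for 24 h. Medium TNF-α or IL-6 was measured by ELISA and normalized to total protein of viable cell pellets.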

In test [2] the test system is RAW264.7. The experiment in a line: Inhibition of LPS-induced IL6 production in mouse RAW264.7 cells at 10 uM preincubated for 30 mins prior to LPS challenge measured after 24 hrs by ELISA. It counts as functional. The method, boiled down:
as §1

Test [3] deals with RAW264.7. The experiment in a line: Inhibition of LPS-induced IL6 production in mouse RAW264.7 cells preincubated for 30 mins prior to LPS challenge measured after 24 hrs by ELISA. In kind it is functional, cell-based. The conditions noted are these: for pIC50: Mus musculus, RAW264.7, read-out: IC50. The procedure, abridged:
as §1
Background: ELISA stands for enzyme-linked immunosorbent assay.

Test [4] deals with RAW264.7. In words: Inhibition of LPS-induced TNF-alpha production in mouse RAW264.7 cells preincubated for 30 mins prior to LPS challenge measured after 24 hrs by ELISA. In kind it is functional, cell-based. The conditions noted are these: for pIC50: Mus musculus, RAW264.7, read-out: IC50. The method, boiled down:
as §1

pIC50: −log10 of the molar value. Calls of active or inactive are those of the source. No cut-off for these calls is given here.

Usually inhibition stands for the change of the read-out against control, counted positive when it falls. For orientation: pIC50 means the IC50 on a negative log10 scale, so that one unit is a factor of ten.

Turning to `O=C(Nc1ccc(OCc2ccccc2)c(Cl)c1)c1cc2cc([N+](=O)[O-])ccc2[nH]1`, the inhibition result in test [1] is “inactive”. For the same molecule, in test [2], the inhibition at 10 µM came to 21.5%.

On to `CN1CCN(c2ccc(NC(=O)c3cc4cc([N+](=O)[O-])ccc4n3Cc3cccc(F)c3)cc2)CC1`, for which the inhibition at 10 µM came to 22.8% in test [1] and 86.4% in test [2].

For `COc1cc(NC(=O)c2cc3cc([N+](=O)[O-])ccc3[nH]2)cc(OC)c1OC`, the inhibition at 10 µM amounted to 45.8% in test [1] and 62.3% in test [2].

Regarding `O=C(Nc1ccc(N2CCOCC2)cc1)c1cc2cc([N+](=O)[O-])ccc2[nH]1`, the inhibition at 10 µM is 18% in test [1] and 38% in test [2].

For the molecule `CN1CCN(c2ccc(NC(=O)c3cc4cc([N+](=O)[O-])ccc4n3Cc3ccc(Br)cc3)cc2)CC1`, the inhibition at 10 µM in test [1] came out at 31.1%; in test [2], 93%.

`CCC(=O)Nc1ccc2c(c1)cc(C(=O)Nc1ccc(N3CCN(C)CC3)cc1)n2Cc1ccc(C(F)(F)F)cc1`: the pIC50 in test [3] is 5.48; in test [4], 5.39.

`C=CC(=O)Nc1ccc2c(c1)cc(C(=O)Nc1ccc(N3CCN(C)CC3)cc1)n2Cc1ccc(C(F)(F)F)cc1`: the pIC50 was 5.20 in test [3] and 5.98 in test [4].

With `CN1CCN(c2ccc(NC(=O)c3cc4cc(NC(=O)CCl)ccc4n3Cc3ccc(C(F)(F)F)cc3)cc2)CC1`, the pIC50 is 5.52 in test [3] and 5.22 in test [4].

In the case of `CN1CCN(c2ccc(NC(=O)c3cc4cc([N+](=O)[O-])ccc4[nH]3)cc2)CC1`, the inhibition at 10 µM in test [1] is 62.5%; in test [2], 91%.

Take `CN1CCN(c2ccc(NC(=O)c3cc4cc([N+](=O)[O-])ccc4n3Cc3c(Cl)cccc3Cl)cc2)CC1`: the results for the inhibition at 10 µM in test [1] and in test [2] were 52.7% and 93.3%, respectively.

As to `O=C(Nc1ccc(OCc2ccc(Cl)cc2)cc1)c1cc2cc([N+](=O)[O-])ccc2[nH]1`, in test [1], the inhibition entry was “inactive”. In addition, at 10 µM the inhibition in test [2] was 4.28%.

Regarding `COc1cc(COc2ccc(NC(=O)c3cc4cc([N+](=O)[O-])ccc4[nH]3)cc2Cl)cc(OC)c1`, the inhibition at 10 µM came out at 7.67% in test [1] and 29% in test [2].

In the case of `CC(C)=CCOc1ccc(NC(=O)c2cc3cc([N+](=O)[O-])ccc3[nH]2)cc1`, the inhibition at 10 µM in test [1] amounted to 38.6%; in test [2] it was 56.5%.

As for `C=CCn1c(C(=O)Nc2ccc(N3CCN(C)CC3)cc2)cc2cc([N+](=O)[O-])ccc21`, the inhibition at 10 µM was found to be 12.7% in test [1] and 58.2% in test [2].

On to `O=C(Nc1ccc(OCc2cc(F)cc(F)c2)cc1)c1cc2cc([N+](=O)[O-])ccc2[nH]1`, for which the inhibition result in test [1] is “inactive”. Besides, 10 µM produced 11.2% inhibition in test [2].

As for `O=C(Nc1ccc(OCc2ccc(C(F)(F)F)cc2)c(Cl)c1)c1cc2cc([N+](=O)[O-])ccc2[nH]1`, in test [1], the inhibition result was “inactive”. In test [2], this molecule gave an inhibition at 10 µM of 29.2%.

Turning to `COc1ccc(CCNC(=O)c2cc3cc([N+](=O)[O-])ccc3[nH]2)cc1`, the inhibition at 10 µM in test [1] amounted to 9.75%; in test [2], 11.8%.

For `CN1CCN(c2ccc(NC(=O)c3cc4cc(NS(C)(=O)=O)ccc4n3Cc3ccc(C(F)(F)F)cc3)cc2)CC1`, the pIC50 in test [3] was 5.31; in test [4], 5.71.

As for `CN1CCN(c2ccc(NC(=O)c3cc4cc([N+](=O)[O-])ccc4n3Cc3ccc(C(F)(F)F)cc3)cc2)CC1`, the pIC50 was 5.29 in test [3] and 5.56 in test [4]. The inhibition at 10 µM worked out at 75.1% in test [1] and 98.7% in test [2].

Take `Cc1cc2cc(NC(=O)c3cc4cc([N+](=O)[O-])ccc4[nH]3)ccc2[nH]1`: the results for the inhibition at 10 µM in test [1] and in test [2] were 7.53% and 37%, respectively.

On to `O=C(Nc1ccc(OCc2c(Cl)cccc2Cl)c(Cl)c1)c1cc2cc([N+](=O)[O-])ccc2[nH]1`, for which, in test [1], the inhibition entry is “inactive”. In test [2], this molecule yielded an inhibition at 10 µM of 29.8%.

In the case of `CN1CCN(c2ccc(NC(=O)c3cc4cc([N+](=O)[O-])ccc4n3C)cc2)CC1`, the inhibition at 10 µM was found to be 16% in test [1] and 87.2% in test [2].

On to `COc1ccc(COc2ccc(NC(=O)c3cc4cc([N+](=O)[O-])ccc4[nH]3)cc2Cl)cc1`, for which the inhibition entry in test [1] was “inactive”. Moreover, in test [2], the inhibition at 10 µM is 24.8%.

In the case of `CCOc1ccc(NC(=O)c2cc3cc([N+](=O)[O-])ccc3[nH]2)cc1`, the inhibition at 10 µM was 33.8% in test [1] and 41.1% in test [2].

For `O=C(Nc1ccccc1)c1cc2cc([N+](=O)[O-])ccc2[nH]1`, the inhibition at 10 µM in test [1] was 17.5%; in test [2], 49.6%.

`O=C(Nc1ccc(OCc2cccc(F)c2)c(Cl)c1)c1cc2cc([N+](=O)[O-])ccc2[nH]1`: the inhibition result in test [1] and in test [2] was “inactive” throughout.

`COc1ccc(NC(=O)c2cc3cc([N+](=O)[O-])ccc3[nH]2)cc1`: the values for the inhibition at 10 µM in test [1] and in test [2] were 8.17% and 52.8%, respectively.

Turning to `CN1CCN(c2ccc(NC(=O)c3cc4cc(N)ccc4n3Cc3ccc(C(F)(F)F)cc3)cc2)CC1`, the IC50 result in test [3] (raw264.7) and in test [4] (raw264.7) was “Not Active” in each case.

Regarding `Cc1ccc(COc2ccc(NC(=O)c3cc4cc([N+](=O)[O-])ccc4[nH]3)cc2)cc1`, in test [1], the inhibition result is “inactive”. The molecule also came in with an inhibition at 10 µM in test [2] of 1.98%.

In the case of `COc1ccc2c(c1)c(CC(=O)O)c(C)n2C(=O)c1ccc(Cl)cc1` [INDOMETHACIN], the figures for the inhibition at 10 µM in test [1] and in test [2] were 24.1% and 53.6%, respectively.

Regarding `COc1ccc(Cn2c(C(=O)Nc3ccc(N4CCN(C)CC4)cc3)cc3cc([N+](=O)[O-])ccc32)cc1`, the figures for the inhibition at 10 µM in test [1] and in test [2] were 41.4% and 64.3%, respectively.

With `COc1cccc(COc2ccc(NC(=O)c3cc4cc([N+](=O)[O-])ccc4[nH]3)cc2Cl)c1`, the inhibition result in test [1] is “inactive”. Further, the inhibition at 10 µM in test [2] came to 21.9%.

As to `Cc1ccc(C)c(COc2ccc(NC(=O)c3cc4cc([N+](=O)[O-])ccc4[nH]3)cc2Cl)c1`, the inhibition at 10 µM amounted to 2.89% in test [1] and 24.9% in test [2].

With `COc1cc(NC(=O)c2cc3cc([N+](=O)[O-])ccc3[nH]2)cc(OC)c1`, the inhibition at 10 µM is 17.2% in test [1] and 31.3% in test [2].

On to `O=C(NCCc1ccccc1)c1cc2cc([N+](=O)[O-])ccc2[nH]1`, for which the inhibition at 10 µM in test [1] was found to be 2.58%; in test [2] it was 8.71%.

With `CN1CCN(c2ccc(NC(=O)c3cc4cc([N+](=O)[O-])ccc4n3Cc3ccc(Cl)cc3)cc2)CC1`, the inhibition at 10 µM worked out at 67% in test [1] and 97.2% in test [2].

As for `O=C(Nc1ccc(OCc2cccc(F)c2)cc1)c1cc2cc([N+](=O)[O-])ccc2[nH]1`, in test [1], the inhibition entry is “inactive”. Besides, at 10 µM the inhibition in test [2] was 4.42%.
